This is an account of results in paper PMC5599970 (Hepatology (Baltimore, Md.), 2017).

In series [1] the test system is hepatic DNL. The conditions noted are these: subjects with type 2 diabetes mellitus and hypertriglyceridemia; cited from earlier work.
Series [2] can be described thus: Serum lipids, leptin, adiponectin, glucose and blood ketones. The series is classed as in vivo, human. The conditions noted are these: single dose of 20, 50, or 200 mg. The method, boiled down: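 Blood was drawn at protocol-specified times during the fasted, fructose-fed crossover periods. Serum lipids and blood ketones (ketometer) were measured by a clinical laboratory. Leptin and adiponectin were measured by solid-phase ELISA.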

The conditions of series [3]: single doses between 30 and 1,000 mg; healthy adults; cited from earlier work.
A short description of series [4]: Plasma pharmacokinetics after a single oral dose. The series is classed as in vivo. The settings on record: human. The gist of the method:
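Single oral capsule dose with 240 mL water in fasted men during fructose feeding, n = 10/group. Plasma was sampled predose and hourly through 10 h. Levels were measured by validated HPLC-MS/MS, with a lower limit of quantitation of 0.5 ng/mL. Noncompartmental parameters were calculated from actual sample times.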

Series [5] concerns hepatic de novo lipogenesis (DNL). Description: Fructose-stimulated fractional hepatic DNL. The series is classed as in vivo, human. The conditions noted are these: for Inhibition of fasting-adjusted fractional DNL AUEC relative to placebo: 10-hour period; for Inhibition of fasting-adjusted fractional DNL AUEC relative to placebo / Mean reduction of fasting-adjusted DNL at 10 hours postdose relative to placebo: mean ± SEM. The gist of the method:
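Overweight/obese men (18–50 y, BMI 25–32 kg/m²), 10/dose, placebo crossover, ≥5-day washout, fasted from hour −12. IV [1-13C]acetate (10 g in 1,000 mL 0.45% saline, 50 mL/hour, 19 h) from hour −9; capsule at hour 0; fructose 250 mg/kg every 30 min to hour +9.5. VLDL-TG palmitate by GC-MS/MIDA, hours −1 to +10; fasting-baseline-subtracted, AUEC, expressed relative to placebo.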

Series [6] shares this test system. Description: PK-PD analysis of plasma exposure versus fractional DNL. The series is classed as in vivo, human. The settings on record: all dose groups. The gist of the method:
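Each subject's time-matched plasma levels (sampled predose and hourly to 10 h, HPLC-MS/MS) were paired with fasting-adjusted fractional DNL at every sampling point for every dose group. The plasma levels at which 70% and 90% inhibition of maximal DNL occurred were read from these paired data.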

A short description of series [7]: Hepatic extraction in preclinical studies. The series is classed as in vivo. The conditions noted are these: cynomolgus monkeys, unpublished data.
The nature of series [8]: Safety: treatment-emergent adverse events after a single oral dose. The series is classed as in vivo, human. The gist of the method: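 TEAEs were any events after study medication and were coded to MedDRA v18.0. Events were attributed to the period's treatment, and events between acetate infusion and first dosing were counted separately. Monitoring included physical exams, vital signs (hours 0, 5.5, 10.5), clinical laboratory tests (day −1 and hour 10) and screening ECG.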

Each structure is given as a SMILES string.

For `CCc1ccc(CCOc2ccc(CC3SC(=O)NC3=O)cc2)nc1` (stereo not shown) [pioglitazone], the “Reduction of hepatic DNL” value in series [1] was 40%.

Usually Tmax stands for the time at which the peak concentration occurs. As usually defined, the Cmax is the highest concentration seen after dosing. Consider `COc1ccccc1[C@H](Cn1c(=O)n(C(C)(C)C(=O)O)c(=O)c2c(C)c(-c3ncco3)sc21)OC1CCOCC1` [NDI‐010976], for which, in series [2], the “Effects on serum glucose, lipids, leptin, adiponectin, blood ketones” value is on record as “no significant NDI‐010976 effects”. Further, the Tolerability entry in series [3] is “well tolerated”. For the same molecule, the Tmax in series [4] fell in the range of 1 to 2 h. Besides, in series [4] (20 mg), the Cmax was 43.4 ng/mL. For the same molecule, the concentration at 2 h in series [4] (20 mg) is 5.7 to 23.5 ng/mL. Also, the “Inhibition of fasting-adjusted fractional DNL AUEC relative to placebo” value in series [5] (20 mg single oral dose) was “approximately 70 ± 6%”; in series [5] (50 mg single oral dose), roughly 85 ± 3%; in series [5] (200 mg single oral dose), roughly 104 ± 2%. Also, the entries for the “Mean reduction of fasting-adjusted DNL at 10 hours postdose relative to placebo” value in series [5] (20 mg single oral dose), in series [5] (50 mg single oral dose) and in series [5] (200 mg single oral dose) were “approximately 41 ± 9%”, roughly 53 ± 9% and roughly 94 ± 4%, respectively. Moreover, in series [5] (20 mg, mean ± standard deviation), the “Inhibition of fractional DNL at 2 hours postdose” value turned out to be 60 ± 26%. Further, in series [5] (50 mg single dose, 10-hour period vs matched placebo period), the “Inhibition of DNL by fasting-adjusted DNL AUEC, all subjects” value was greater than 70%. In addition, the “Inhibition of DNL, all subjects” value in series [5] (200 mg single dose) is reported as “complete or near complete inhibition of DNL”. The “Plasma concentration associated with at least 70% inhibition of fractional DNL” value in series [6] (one data point outlier) was greater than 2.2 ng/mL. For the same molecule, the “Plasma concentration yielding >90% inhibition of fractional DNL” value in series [6] (two data point outliers) is greater than 4.0 ng/mL. The Hepatic extraction entry in series [7] is “approximately 94%”. The “Number of subjects with TEAEs (% of subjects dosed)” value was 3 (33%) subjects (%) in series [8] (20 mg); 7 (70%) subjects (%) in series [8] (50 mg); 5 (50%) subjects (%) in series [8] (200 mg); 15 (52%) subjects (%) in series [8] (Total, all doses). The “Number of subjects without TEAEs (% of subjects dosed)” value in series [8] (20 mg) is 6 (67%) subjects (%); in series [8] (50 mg), 3 (30%) subjects (%); in series [8] (200 mg) it was 5 (50%) subjects (%); in series [8] (Total, all doses), 14 (48%) subjects (%). The “Deaths, serious AEs, Grade 3 or higher TEAEs” value in series [8] (single oral doses 20 to 200 mg) is listed as “no deaths, serious AEs, or Grade 3 or higher TEAEs”. In addition, in series [8] (single oral doses 20 to 200 mg), the Safety and tolerability result was “safe and well tolerated”.
